This note sets out measurements from the RNAGym collection of RNA variant scans (doi:10.1002/anie.201605470).

First the molecules themselves.
B1: Osa-1-4 twister ribozyme (parent)
chain: CCGCCUAACACUGCCAAUGCCGGUCCCAAGCCCGGAUAAAAGUGGAGGGGGCGG

In this data set the parent is B1. Put plainly: self-cleavage, relative activity (ratio to wild type); higher = more cleavage; co-transcriptional. Put shortly: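 A DNA template for a 54-nucleotide Oryza sativa twister ribozyme was synthesised with 97 % wild-type base and 1 % of each other base at the 48 positions downstream of the cleavage site. It was transcribed in vitro for 2 h at 37 °C, allowing co-transcriptional self-cleavage, then reverse-transcribed with a template-switching oligonucleotide, PCR-amplified and deep-sequenced. Cleavage status was scored from reads with or without upstream sequence. Relative activity is fraction cleaved normalised to wild type.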
With C15U G35A, the self-cleavage came to 0.59.
On to C15U G35C, for which the self-cleavage came out at 0.07.
Consider C15U G35U, for which the self-cleavage was determined as 0.35.
Regarding A16C C32U, the self-cleavage stood at 0.09.
The figure for A16C C32A is 0.07.
As for A16C C32G, the self-cleavage came to 0.12.
The figure for A16G G42A is 0.86; for A16G G42U it is 0.57; for A16G G42C it is 0.62.
The result for A16C G19U reads 0.19; that for A16C G19A, 0.62.
Turning to A16C G19C, the self-cleavage was found to be 0.13.
As for A16C A7G, the self-cleavage was found to be 0.17.
The result for A16C A7U reads 0.15; that for A16C A7C, 0.07; that for A16C G34U, 0.34.
Consider A16C G34A, for which the self-cleavage turned out to be 0.44.
Regarding A16C G34C, the self-cleavage stood at 0.23.
The result for A16G A46C reads 0.15; that for A16G A46U, 0.11; that for A16G A46G, 0.1.
As to A16C C31U, the self-cleavage amounted to 0.55.
For A16C C31A, the self-cleavage was found to be 0.04.
For A16C C31G, the self-cleavage came to 0.1.
Turning to A16C G54C, the self-cleavage was found to be 0.82.
The result for A16C G54U reads 0.88; that for A16C G54A, 0.86; that for A16C U37A, 0.84.
The result for A16C U37G reads 0.96.
In the case of A16C U37C, the self-cleavage came out at 1.02.
Regarding A16C C52G, the self-cleavage turned out to be 0.96.
The figure for A16C C52U is 0.98.
The result for A16C C52A reads 0.9.
The figure for A16C G48U is 0.06; for A16C G48C it is 0.07.
Turning to A16C G48A, the self-cleavage is 0.06.
The figure for A16C A17C is 0.87; for A16C A17G it is 0.9; for A16C A17U it is 0.98.
For A16G C27G, the self-cleavage stood at 0.15.
Take A16G C27U: the self-cleavage is 0.37.
On to A16G C27A, for which the self-cleavage came to 0.38.
Take A16C G22A: the self-cleavage came out at 0.76.
With A16C G22U, the self-cleavage amounted to 0.31.
The result for A16C G22C reads 0.07; that for C15U U37A, 0.62.
The result for C15U U37C reads 0.36.
With C15U U37G, the self-cleavage is 0.76.
For A16C C15U, the self-cleavage was 0.62.
The result for A16C C15A reads 0.39; that for A16C C15G, 0.54; that for C15U G51A, 0.15.
The result for C15U G51U reads 0.07.
The result for C15U G51C reads 0.04; that for C15U G50U, 0.43; that for C15U G50A, 0.47.
With C15U G50C, the self-cleavage is 0.23.
Take A16C G53A: the self-cleavage was determined as 0.65.
The figure for A16C G53U is 0.25; for A16C G53C it is 0.09.
The result for C15U G42U reads 0.06; that for C15U G42A, 0.12.
The figure for C15U G42C is 0.06; for C15U U43G it is 0.12; for C15U U43C it is 0.09.
Consider C15U U43A, for which the self-cleavage came to 0.16.
With A16C C26G, the self-cleavage was 0.1.
The result for A16C C26U reads 0.76; that for A16C C26A, 0.03; that for A16C C21A, 0.45.
The figure for A16C C21U is 0.93; for A16C C21G it is 0.08; for A16C G30C it is 0.05.
Turning to A16C G30U, the self-cleavage is 0.04.
Turning to A16C G30A, the self-cleavage stood at 0.04.
With A16C U18G, the self-cleavage amounted to 0.85.
With A16C U18C, the self-cleavage worked out at 0.91.
As for A16C U18A, the self-cleavage is 0.92.
The figure for A16C C27U is 0.1.
In the case of A16C C27G, the self-cleavage amounted to 0.06.
In the case of A16C C27A, the self-cleavage is 0.13.
The figure for A16C A41U is 0.97.
The result for A16C A41G reads 0.63.
Take A16C A41C: the self-cleavage was 0.74.
The result for C15U C33U reads 0.06.
For C15U C33G, the self-cleavage is 0.03.
The result for C15U C33A reads 0.05.
The result for A16C C20A reads 0.83; that for A16C C20U, 0.93; that for A16C C20G, 0.12.
The figure for C15U G53U is 0.1; for C15U G53A it is 0.12.
In the case of C15U G53C, the self-cleavage is 0.05.
As to C15U G45U, the self-cleavage was 0.03.
The result for C15U G45C reads 0.04; that for C15U G45A, 0.04.
Take C15U C32A: the self-cleavage was found to be 0.03.
Regarding C15U C32G, the self-cleavage was determined as 0.08.
The figure for C15U C32U is 0.06; for A16G G44A it is 0.96.
As for A16G G44C, the self-cleavage stood at 0.96.
On to A16G G44U, for which the self-cleavage came out at 0.95.
Consider A16C C14A, for which the self-cleavage was determined as 0.08.
Consider A16C C14G, for which the self-cleavage came out at 0.29.
The result for A16C C14U reads 0.27; that for A16G C26G, 0.13.
The result for A16G C26A reads 0.08; that for A16G C26U, 0.93; that for A16C A38G, 0.96.
The figure for A16C A38U is 1.01.
Regarding A16C A38C, the self-cleavage came to 1.01.
As for A16C G51U, the self-cleavage came to 0.35.
The figure for A16C G51C is 0.12; for A16C G51A it is 0.53.
The result for C15U U18G reads 0.39; that for C15U U18A, 0.51.
The figure for C15U U18C is 0.52; for C15U G48U it is 0.03.
Regarding C15U G48C, the self-cleavage was determined as 0.05.
As to C15U G48A, the self-cleavage came to 0.05.
The figure for A16G G35A is 0.87; for A16G G35C it is 0.8.
With A16G G35U, the self-cleavage turned out to be 0.93.
Take A16G A36U: the self-cleavage came to 1.06.
The result for A16G A36G reads 1.01; that for A16G A36C, 0.86; that for A16C G49U, 0.08.
Consider A16C G49C, for which the self-cleavage was 0.05.
The figure for A16C G49A is 0.09; for A16G G22U it is 0.82.
Consider A16G G22C, for which the self-cleavage is 0.19.
As for A16G G22A, the self-cleavage is 1.
The figure for A16C A46G is 0.06.
On to A16C A46C, for which the self-cleavage worked out at 0.06.
A16C A46U: the self-cleavage worked out at 0.07.
The figure for C15U U24A is 0.04; for C15U U24C it is 0.04.
On to C15U U24G, for which the self-cleavage stood at 0.03.
The figure for A16C U12A is 0.71; for A16C U12C it is 0.44; for A16C U12G it is 0.09.
The figure for C15U G30A is 0.02; for C15U G30C it is 0.02.
The result for C15U G30U reads 0.03; that for A16G C11A, 0.85.
For the variant A16G C11G, the self-cleavage was 0.65.
A16G C11U: the self-cleavage was found to be 0.95.
The figure for C15U C26A is 0.01; for C15U C26U it is 0.08.
The figure for C15U C26G is 0.06.
The figure for A16C A39C is 0.89; for A16C A39U it is 0.95.
Regarding A16C A39G, the self-cleavage turned out to be 0.95.
The figure for C15U G23A is 0.06.
The result for C15U G23C reads 0.03; that for C15U G23U, 0.03; that for A16G G48A, 0.18.
Regarding A16G G48U, the self-cleavage was found to be 0.1.
For A16G G48C, the self-cleavage is 0.15.
The result for A16G A8G reads 0.76; that for A16G A8U, 0.5; that for A16G A8C, 0.09.
The figure for C15U G49C is 0.04; for C15U G49U it is 0.04; for C15U G49A it is 0.05.
On to A16C A40C, for which the self-cleavage worked out at 0.07.
Consider A16C A40G, for which the self-cleavage came to 0.54.
